Mdm2 ligase inh – blocks human Mdm2 ubiquitin ligase activity. Q00987. cell-based MDM2 ubiquitination luciferase reporter, 2 h; 0 = plate control, 100 = twice control, blank-subtracted. signal enhancement, % at 5 µM. hit rate 0.11% among 210,000. AID 1230;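 active = signal enhancement of 30% or more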;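 also: luminescence tracks abundance of the self-degrading MDM2-luciferase fusion protein; higher signal means inhibition of MDM2 E3 ligase activity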
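Assay system: mammalian cells stably expressing self-ubiquitinating, self-degrading MDM2 E3–luciferase fusion. Quantity: 2000 cells in each well. Medium: DMEM culture medium. Compound dosing: single-point 5 µM. Timing: cell settling 4 h, compound treatment 2 h, both 37 °C. Technique: luciferase luminescence. Read-out basis: percent signal gain over controls, blank-subtracted. Benchmarks: plate controls and plate blanks.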
Dynein transport – dynein cargo transport inhibition. 3617.4 mouse cells, GR-EGFP nuclear translocation imaging; test concentration mostly 20 µM; stimulated with dexamethasone, 1 µM; active compounds read low. z-score, hits read low. hit rate 0.47% among 220,000. AID 1381;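 active = plate z-score of nuclear minus cytoplasmic receptor signal below a set negative limit, without overly bright fluorescence or cell loss, cut at about -3.5 in these data, passing the limit was not always enough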;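 also: z-score of nuclear minus cytoplasmic ring GR-EGFP intensity difference per well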
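Medium: Induction medium lacking tetracycline, stripped serum | Probe or stimulus: 1.0 µM final dexamethasone stimulus | Schedule: 48 h induction, then 1 h compound, then 30 min agonist, 37 °C | Signal: Automated 10x imaging of fixed Hoechst-stained cells | Evaluation: Per-cell GR-EGFP intensity, nucleus versus surrounding cytoplasmic ring, well-averaged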
B2AR ag – activates human beta-2 adrenergic receptor causing internalization; P07550; Am2.2-beta2AR cells, FAP receptor internalization, flow cytometry; response, % (no concentration beside the values); hit rate 0.43% among 340,000; AID 504454;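 active = response above a set limit, near 3 SD of response in nonfluorescent compounds, cut at about 42% in these data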
UPR XBP1 act – activators of adaptive arm of unfolded protein response (XBP1); AID 463104; activation, % at 20 µM; CHO-XBP1 luciferase reporter, IRE1-XBP1 UPR activation, luminescence; percent of tunicamycin response, DMSO as zero; hit rate 0.33% among 330,000;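 active = versus positive control, 20 µM dose yields 30% or more activation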;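 also: 100% = tunicamycin at 10 µg/mL and 0% = DMSO only wells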
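Assay system: IRE1-XBP1 luciferase reporter CHO line. Input: 1000 cells/well. Buffer or medium: F12 with 10% serum. Doses: 20 µM, 1% DMSO. Times: overnight seeding at 37 °C, 6 h compound treatment at 37 °C. Technique: Steady-Glo luciferase glow luminescence, 10 min after reagent addition.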
UPR CHOP act – apoptotic UPR (CHOP) activation; CHO-CHOP luciferase reporter, luminescence; percent of tunicamycin response over DMSO baseline; activation, % at 10 µM; hit rate 0.34% among 330,000; AID 449763;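 active = at 10 µM dose, activation of 40% or more, normalized to positive control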;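 also: 100% = tunicamycin at 10 µg/mL and 0% = DMSO alone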
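Assay system: CHO-CHOP cells, stable luciferase reporter of PERK-eIF2a-CHOP signalling / Buffer or medium: F12 plus 10% serum / Compound dosing: one dose, 10 µM in 0.5% DMSO / Times: 6 h compound treatment, 37 °C / Technique: luciferase luminescence / Read-out: % reporter activation, DMSO baseline versus tunicamycin full activation / Benchmarks: tunicamycin and DMSO controls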
Mdm2 MdmX PPI – disrupts the human Mdm2-MdmX interaction; O15151+Q00987; SaOS-2 split-luciferase Mdm2/MdmX complementation, luminescence; inhibition, % at 8 µM; hit rate 3% among 330,000; AID 485346;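 active = inhibition of at least 50% at 8 µM in the primary screen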
Target sequence (O15151 whole entry, looked up): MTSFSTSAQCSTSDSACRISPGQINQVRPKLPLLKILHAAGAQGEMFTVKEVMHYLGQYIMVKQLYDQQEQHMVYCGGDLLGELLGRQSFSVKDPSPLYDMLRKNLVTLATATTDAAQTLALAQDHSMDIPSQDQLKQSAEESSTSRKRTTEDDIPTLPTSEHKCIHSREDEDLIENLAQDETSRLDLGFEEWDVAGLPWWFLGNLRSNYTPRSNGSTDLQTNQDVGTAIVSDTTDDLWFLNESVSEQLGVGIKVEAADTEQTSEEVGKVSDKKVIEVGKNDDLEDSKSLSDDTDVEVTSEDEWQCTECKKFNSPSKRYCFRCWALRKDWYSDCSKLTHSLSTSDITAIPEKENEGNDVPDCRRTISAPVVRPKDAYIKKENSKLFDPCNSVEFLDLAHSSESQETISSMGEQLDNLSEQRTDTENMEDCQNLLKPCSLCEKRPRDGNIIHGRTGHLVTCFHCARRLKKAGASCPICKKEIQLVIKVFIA
Target sequence (Q00987 whole entry, looked up): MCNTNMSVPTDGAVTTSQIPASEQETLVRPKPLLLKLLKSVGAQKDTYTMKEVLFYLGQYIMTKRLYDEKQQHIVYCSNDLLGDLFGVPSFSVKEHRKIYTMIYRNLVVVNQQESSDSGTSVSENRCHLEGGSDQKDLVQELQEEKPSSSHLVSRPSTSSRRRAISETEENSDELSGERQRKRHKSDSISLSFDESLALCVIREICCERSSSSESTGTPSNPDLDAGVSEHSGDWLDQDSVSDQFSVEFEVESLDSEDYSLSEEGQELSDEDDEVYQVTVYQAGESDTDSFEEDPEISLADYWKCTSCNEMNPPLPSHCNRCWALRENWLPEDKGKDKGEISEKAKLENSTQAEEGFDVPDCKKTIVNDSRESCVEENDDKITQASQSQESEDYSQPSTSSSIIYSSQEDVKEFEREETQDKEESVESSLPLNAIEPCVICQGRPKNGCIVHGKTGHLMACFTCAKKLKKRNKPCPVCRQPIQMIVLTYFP
UPR XBP1 confirm – confirmation of adaptive unfolded protein response (XBP1) activators; AID 485299; CHO-XBP1 IRE1-XBP1 luciferase reporter, luminescence; activation, % at 20 µM; shares compounds with UPR XBP1 act; hit rate 63% among 1,000;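 active = reporter signal at least 30% of the positive control's activation in two or more of four replicate wells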;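 also: plate controls were DMSO negative control for no effect and tunicamycin 10 µg/mL positive control for full effect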
Mdm2-MdmX conf – human Mdm2/MdmX binding inhibition, confirmed | shares compounds with Mdm2 MdmX PPI | luminescent assay | inhibition, % at 8 µM | hit rate 55% among 10,000 | AID 489028; in the data active = inhibition above about 40%
FLuc counter – inhibits full-length luciferase, flagging false Mdm2/MdmX hits; shares compounds with Mdm2 MdmX PPI; SaOS-2 full-length luciferase counterscreen, luminescence; inhibition, % at 8 µM; hit rate 77% among 6,200;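 active = mean inhibition at 8 µM reaching about 37%, which flags the compound as non-specific, limit read from the data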;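 also: p53-null SaOS-2 cells with luciferase driven by a doxycycline-inducible promoter; compound on cells about two nights before reading with doxycycline added after day one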
Active calls of the source: *; . = no result shown. The list is not random: actives were taken first. Their share in the collection is about 3.7%.

SMILES	Mdm2 ligase inh	Dynein transport	B2AR ag	UPR XBP1 act	UPR CHOP act	Mdm2 MdmX PPI	UPR XBP1 confirm	Mdm2-MdmX conf	others
CCCCCCSc1ccc(-c2nc3cnccn3c2NCCCC)cc1	.	.	-380	1	-1	26	.	.
COc1ccc(S(=O)(=O)Nc2c(C)cccc2C)cc1-n1cnnn1	.	.	-10	-1	0	0	.	.
COc1ccc2[nH]c3c(c2c1)CCN1C(=O)C(CC(=O)NC/C=C(\C)CCC=C(C)C)C[C@H](C(=O)N(C(C)C)C(C)C)[C@@]31C (stereo partly specified)	.	.	-7	33*	5	84*	46*	8
COc1ccc(-c2sc3ccccc3c2-c2ccc(OCCN(C)C)cc2)cc1	.	.	18	44*	12	100*	58*	49*	FLuc counter=14
CCOC(=O)c1nnc(-c2ccc(C)cc2)nc1Oc1ccc(Cl)cc1Cl	-1	-3.2	17	94*	31	20	124*	.
CC(=O)c1c(C)[nH]c(C(=O)OCC(=O)Nc2cccc(S(=O)(=O)N3CCCC3)c2)c1C	-3	1.4	9	0	4	7	.	.
CCCCN1C(=O)C(=O)c2cc(Cl)ccc21	.	.	4	42*	7	54*	38*	20
Nc1ccc(NC(=O)c2ccccc2)c2c1C(=O)c1ccccc1C2=O	-14	-0.44	11	32*	0	52*	26	53*	FLuc counter=72*
Cc1cccn2c(Nc3ccccc3)c(-c3ccccn3)nc12	-17	-1.9	-17	2	3	-5	.	.
Cc1cccc(C)c1NC(=O)Cn1nc(-c2ccc(Cl)s2)ccc1=O	.	.	2	-2	1	30	.	.
O=C(O)C(CO)(c1ccccc1)c1ccccc1	.	.	-3	0	-2	0	.	.
COC(=O)c1ccccc1NC(=O)c1cc(-c2cccs2)on1	-12	-1.1	0	32*	20	60*	4	-8
O=C(CSc1nc2ccccc2c(=O)n1-c1ccccc1)N1CCc2ccccc21	-8	-1.4	11	36*	2	55*	42*	68*	FLuc counter=81*
CC(=O)n1cc(CO)c2ccccc21	.	.	-11	-3	-1	16	.	.
O=C(c1cccc(S(=O)(=O)N2CCc3ccccc32)c1)N1CCN(c2ccccc2)CC1	.	.	5	-1	0	45	.	.
CCCn1c(=O)c2sccc2n2c(CCCC(=O)NC3CCN(Cc4ccccc4)CC3)nnc12	.	.	1	-4	-1	7	.	.
c1ccc(-c2cc(-c3nnc4n3N=C(c3ccc5ccccc5c3)CS4)[nH]n2)cc1	-7	0.23	1	32*	31	57*	4	78*	FLuc counter=76*
Cc1ccc(S(=O)(=O)c2cc3c(=O)n4cccc(C)c4nc3n(Cc3ccncc3)c2=N)cc1	.	.	-3	49*	15	53*	20	33
CCN(CC)S(=O)(=O)c1cccc(NC(=O)CNc2cccc(S(=O)(=O)N3CCOCC3)c2)c1	.	.	-8	0	4	26	.	.
C=CCNc1nc(C(=O)OCC(=O)Nc2c(Cl)cccc2C(F)(F)F)cs1	.	.	-3	1	0	-3	.	.
C/C(Cl)=C\Cn1c(O)c(N=NC(N)=S)c2cc(Br)ccc21	-6	-0.2	3	84*	5	75*	120*	49*	FLuc counter=74*
COCCCNC(=O)c1ccc(-n2nc(C(F)(F)F)cc2-c2cccs2)cc1	-16	-0.7	6	1	-2	46	.	.
O=C(NCC1CCCO1)c1cc(-c2ccc(F)cc2)no1 (stereo unspecified)	.	.	-1	1	5	-42	.	.
CCc1cccc(CC)c1C(OC(C)=O)c1cccnc1 (stereo unspecified)	.	.	-4	0	0	-12	.	.
CCCCCN(C(=O)CCC(=O)OCC(=O)c1ccc(C(C)CC)cc1)c1c(N)n(CCCC)c(=O)[nH]c1=O (stereo unspecified)	.	.	0	3	5	0	.	.
SMILES	Mdm2 ligase inh	Dynein transport	B2AR ag	UPR XBP1 act	UPR CHOP act	Mdm2 MdmX PPI	UPR XBP1 confirm	Mdm2-MdmX conf	others
COc1cc(-c2csc(N3CCOCC3)n2)cc(OC)c1OC	-12	-0.42	-4	4	1	15	.	.
COCCN=C1N[C@@H](c2cccc(C(F)(F)F)c2)C(C(=O)OC)=C(C)N1Cc1ccccc1	.	.	37	-2	0	45	.	.
COc1ccc2nc(NC(=O)c3cccc(-c4cc5ccccc5oc4=O)c3)sc2c1	-19	0.074	15	78*	25	78*	55*	64*	FLuc counter=120*
Cc1cc(C)c2c(CCl)cc(=O)oc2c1	.	-1.4	44*	41*	32	70*	38*	61*	FLuc counter=100*
Cc1nc(N2CCC(C)CC2)c2c(C)c(C(=O)Nc3cccc(C(F)(F)F)c3)sc2n1	-18	1.5	18	-4	-2	19	.	.
C=CCOc1ccc(-c2nc3c(c(=O)[nH]c(=O)n3CCCC)n2C)cc1Br	.	.	-23	39*	4	70*	26	-3
O=C(COc1ccc(Cl)cc1Cl)NN=C1c2ccccc2-c2ccccc21	2	-0.21	-11	89*	7	82*	96*	20
COc1cccc2cc(C(=O)Nc3cc(C)cc(C)c3)/c(=N/NS(=O)(=O)c3ccccc3)oc12	.	.	0	240*	1	78*	4	8
CC(C)(C)c1cc(-c2nc(N)nc(N)n2)c(O)c(C(C)(C)C)c1	.	.	4	58*	0	68*	30*	6
CN(C)CC/C=C1\c2ccc(F)cc2Sc2cc(F)c(Cl)cc21	.	.	32	86*	2	55*	122*	33
CN(Cc1ccccc1)C(=O)c1cccc(NC(=O)Cc2ccc(NC(=O)C3CCCN(C(=O)C4CCCCC4)C3)cc2)c1 (stereo unspecified)	.	.	2	.	.	.	.	.
CC(=O)OCC=C1CCC2C3CC(C)C4=CC(=O)CCC4(C)C3C(O)CC12C (stereo unspecified)	.	.	8	.	.	.	.	.
COC(=O)c1c(NC(=O)c2nc3ccccc3s2)sc2c1CC(C)(C)NC2(C)C	-8	-0.068	-5	41*	26	98*	48*	64*	FLuc counter=53*

Screens deposited in PubChem BioAssay by several laboratories.
